pIC50, pKi: −log10 of the molar value. Calls of active or inactive are those of the source. The rule behind the calls is not given here.

The species named for one series is Rattus norvegicus. Put plainly: Selectivity ratio of Ki for DOR in rat brain membrane to Ki for MOR in rat brain membrane. Type of series: cell membranes.
Series [1] can be described thus: Selectivity ratio of Ki for KOR in guinea pig brain membrane to Ki for MOR in rat brain membrane. Type of series: cell membranes.
The target in series [2] is Mu-type opioid receptor (Cavia porcellus, UniProt P97266). Briefly: Agonist activity at MOR in guinea pig ileum assessed as inhibition of electrically-stimulated muscle contractions. The method, boiled down: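 Isolated guinea pig ileum preparation; each preparation received a [Leu⁵]enkephalin standard dose–response curve. IC50 values came from concentration–response curves and were normalized to that standard. Values are the mean of three to four determinations ± SEM.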

Series [3] has as its target Delta-type opioid receptor (Mus musculus) (UniProt P32300). Put plainly: Partial agonist activity at delta opioid receptor in mouse vas deferens assessed as inhibition of electrically-stimulated muscle contraction. In a few lines: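 Mouse vas deferens preparation. A [Leu5]enkephalin dose–response curve was run on each preparation as standard, and test IC50 values were normalised to it. Mean of three to four determinations ± SEM.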

The nature of series [4]: Metabolic stability in rat plasma assessed as compound degradation at 37 degC measured after 2 hrs by reverse-phase HPLC analysis. Type of series: ADME, cell-free. The note with it: read-out: Drug degradation. The method, boiled down: (§1)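 Peptide at 0.5 mg/mL in 0.01 M phosphate buffer pH 7.4 mixed 1:1 with rat plasma supernatant and incubated at 37 °C. Samples taken at 0, 5, 10, 15, 30 min and 1, 2, 3, 24, 48 h, quenched with acetonitrile and 2% TFA/water. Analysed by reversed-phase C18 HPLC; peak areas expressed as percent of initial.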

In series [5] the target is Delta-type opioid receptor (Rattus norvegicus, UniProt P33533). Put plainly: Displacement of [3H]DSLET from DOR in rat brain membrane measured after 2 hrs. Type of series: cell membranes.
Series [6] addresses Kappa-type opioid receptor (Cavia porcellus, UniProt P41144). Put plainly: Displacement of [3H]U69,593 from KOR in guinea pig brain membrane measured after 2 hrs. Type of series: cell membranes. The method, boiled down:
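Guinea pig brain membranes incubated 2 h at 0 °C with 0.80 nM [3H]U69,593. […] Values are the mean of three to four determinations ± SEM.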

Series [7] has as its target Kappa-type opioid receptor (Cavia porcellus) (UniProt P41144). Put plainly: Antagonist activity at KOR in guinea pig ileum assessed as inhibition of U50,488-induced muscle contractions.
The target in series [8] is Mu-type opioid receptor (Cavia porcellus) (UniProt P97266). Put plainly: Antagonist activity at MOR in guinea pig ileum assessed as inhibition of TAPP-induced muscle contractions. The method, boiled down: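 Guinea pig ileum preparation. Ke was derived from the ratio of TAPP IC50 with and without a fixed antagonist concentration. Mean of three to four determinations ± SEM.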

In series [9] the target is Mu-type opioid receptor (Rattus norvegicus, UniProt P33535). Briefly: Displacement of [3H]DAMGO from MOR in rat brain membrane measured after 2 hrs. Type of series: cell membranes.
Series [10] in a line: Cmax in CD-1 mouse brain at 2 mg/kg, iv measured after 30 mins by LC-MS/MS analysis. Also noted: dose 2 mg/kg, route intravenous. Type of series: ADME, organism-based. The method, boiled down: (§2)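 Male CD1 mice (27 g) given 2 mg/kg iv in saline; brain and plasma sampled at 5, 15, 30, 60, 120 and 240 min. Brain homogenised in PBS pH 7.4, plasma proteins precipitated with acetonitrile/methanol (1:1). Quantitation by LC–MS/MS against internal standard, with standard curves extracted from brain homogenate and fitted by 1/x-weighted linear regression. AUCs were taken from concentration–time curves.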

A short description of series [11]: Metabolic stability in rat plasma at 37 degC measured up to 48 hrs by reverse-phase HPLC analysis. Type of series: ADME, cell-free. In a few lines:
as §1

A short description of series [12]: AUC in CD-1 mouse brain at 2 mg/kg, iv by LC-MS/MS analysis. Type of series: ADME, organism-based. The note with it: in vivo. In a few lines:
as §2

A short description of series [13]: AUC in CD-1 mouse plasma at 2 mg/kg, iv by LC-MS/MS analysis. Type of series: ADME, organism-based. In a few lines: as §2
A short description of series [14]: Metabolic stability in rat plasma assessed as compound remaining at 37 degC measured after 15 mins by reverse-phase HPLC analysis.

Sequence of Delta-type opioid receptor (Mus musculus) (P32300 whole entry): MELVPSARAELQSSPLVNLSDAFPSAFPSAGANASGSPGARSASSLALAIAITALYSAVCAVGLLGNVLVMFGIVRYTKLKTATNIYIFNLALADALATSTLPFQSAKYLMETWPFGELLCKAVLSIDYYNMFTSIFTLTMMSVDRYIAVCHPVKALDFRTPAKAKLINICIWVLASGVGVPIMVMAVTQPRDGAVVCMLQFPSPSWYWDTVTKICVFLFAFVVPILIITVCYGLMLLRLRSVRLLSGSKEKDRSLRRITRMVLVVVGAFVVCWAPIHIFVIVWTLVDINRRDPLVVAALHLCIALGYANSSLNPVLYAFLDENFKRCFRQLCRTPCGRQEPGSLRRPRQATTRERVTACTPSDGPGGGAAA
Sequence of Delta-type opioid receptor (P33533 whole entry): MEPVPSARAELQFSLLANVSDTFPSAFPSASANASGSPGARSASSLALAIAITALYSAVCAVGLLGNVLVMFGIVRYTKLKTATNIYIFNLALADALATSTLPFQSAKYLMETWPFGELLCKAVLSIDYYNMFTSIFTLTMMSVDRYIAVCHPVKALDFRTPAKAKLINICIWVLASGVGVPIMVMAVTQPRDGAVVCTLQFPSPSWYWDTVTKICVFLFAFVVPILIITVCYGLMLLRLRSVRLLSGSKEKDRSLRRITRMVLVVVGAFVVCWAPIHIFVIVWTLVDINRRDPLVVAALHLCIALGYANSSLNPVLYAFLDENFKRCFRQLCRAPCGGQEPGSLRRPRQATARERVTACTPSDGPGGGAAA
Sequence of Mu-type opioid receptor (Cavia porcellus) (P97266 whole entry): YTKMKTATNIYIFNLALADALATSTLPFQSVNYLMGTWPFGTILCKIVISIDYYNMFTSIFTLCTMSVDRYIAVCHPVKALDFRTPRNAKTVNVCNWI
Sequence of Kappa-type opioid receptor (P41144 whole entry): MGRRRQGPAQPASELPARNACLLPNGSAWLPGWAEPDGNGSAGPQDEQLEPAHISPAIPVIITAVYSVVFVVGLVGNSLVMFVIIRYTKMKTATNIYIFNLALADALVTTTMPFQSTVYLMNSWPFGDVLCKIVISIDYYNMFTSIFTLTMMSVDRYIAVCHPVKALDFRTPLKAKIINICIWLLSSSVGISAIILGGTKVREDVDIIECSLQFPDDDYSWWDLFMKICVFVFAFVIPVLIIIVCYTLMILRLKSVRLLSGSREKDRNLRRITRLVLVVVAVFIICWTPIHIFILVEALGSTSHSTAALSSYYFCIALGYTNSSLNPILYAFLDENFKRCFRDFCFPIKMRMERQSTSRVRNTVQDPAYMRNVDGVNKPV
Sequence of Mu-type opioid receptor (Rattus norvegicus, UniProt P33535) (P33535 whole entry): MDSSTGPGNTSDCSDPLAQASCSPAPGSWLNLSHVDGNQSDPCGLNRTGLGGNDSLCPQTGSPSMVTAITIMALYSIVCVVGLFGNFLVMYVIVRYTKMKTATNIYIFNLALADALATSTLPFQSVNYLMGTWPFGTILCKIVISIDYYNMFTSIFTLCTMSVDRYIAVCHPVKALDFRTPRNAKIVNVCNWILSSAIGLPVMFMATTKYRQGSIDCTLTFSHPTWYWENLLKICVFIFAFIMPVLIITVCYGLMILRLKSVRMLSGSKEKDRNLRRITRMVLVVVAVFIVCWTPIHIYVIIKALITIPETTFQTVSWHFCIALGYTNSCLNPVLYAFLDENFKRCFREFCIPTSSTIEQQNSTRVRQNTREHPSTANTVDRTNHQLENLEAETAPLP
Sequence of Mu-type opioid receptor (Cavia porcellus, UniProt P97266) (P97266 whole entry): as the sequence (P97266 whole entry) above
Sequence of Kappa-type opioid receptor (Cavia porcellus) (P41144 whole entry): as the sequence (P41144 whole entry) above

Consider `Cc1cc(O)cc(C)c1C[C@@H]1NC[C@H](CCCCN)NC(=O)[C@H](Cc2ccccc2)NC(=O)[C@@H](CCCNC(=N)N)NC1=O`, for which the Ratio Ki stood at 47 in the series listed under Rattus norvegicus and 7 in series [1]. For the same molecule, at Mu-type opioid receptor [2], the pIC50 was 5.60. The outcome in series [3] was Active.

With `C[C@@H](O)[C@H](NC(=O)[C@H]1NC(=O)[C@H]([C@@H](C)O)NC(=O)[C@H](CCCN)NC(=O)[C@@H](Cc2c[nH]c3ccccc23)NC(=O)[C@H](Cc2ccc(O)cc2)NC(=O)[C@@H](NC(=O)[C@H](N)Cc2ccccc2)CSSC1(C)C)C(N)=O`, the metabolised at 2 h in series [4] is 25%. Also, the pKi is 6.59 in series [5] and 4.83 in [6]. Moreover, in [3], the outcome was Active.

For the molecule `Cc1cc(O)cc(C)c1C[C@@H]1NC(=O)C[C@H](CCCCN)NC(=O)[C@H](Cc2ccccc2)NC(=O)[C@@H](CCCNC(=N)N)NC1=O`, the Ke in series [7] turned out to be 18.2 nM; in [8], 10.5 nM. Further, the Ratio Ki was 135 in the series listed under Rattus norvegicus and 6 in series [1]. Moreover, the pKi is 9.91 on Mu-type opioid receptor [9], 7.78 in [5] and 9.10 in series [6].

Consider `Cc1cc(O)cc(C)c1C[C@@H]1NC(=O)[C@H](CCCCN)NC(=O)[C@H](Cc2ccccc2)NC(=O)[C@@H](CCCNC(N)=O)NC1=O`, for which the figures for the Ratio Ki (in the series filed under Rattus norvegicus; in [1]) were 52 and 165, respectively.

Turning to `Cc1cc(O)cc(C)c1C[C@@H]1NC(=O)[C@H](CCCCN)NC(=O)[C@H](Cc2ccccc2)NC(=O)[C@@H](CCCCNC(=N)N)NC1=O`, the figures for the Ratio Ki (in the series filed under Rattus norvegicus; in series [1]) were 25 and 23, respectively. In addition, the result in series [3] was Active.

The molecule `Cc1cc(O)cc(C)c1C[C@@H]1NC(=O)[C@H](CCCCN)NC(=O)[C@H](Cc2ccccc2)NC(=O)[C@@H](CCCNC(=N)N)NC1=O` returned a Cmax in series [10] of 0.6 ng/g. Further, the Stability result in series [11] is reported as “Stable”. The AUC was 0.052 µg·min/g in [12] and 0.505 ng·h/mL in series [13].

Consider `Cc1cc(O)cc(C)c1C[C@@H]1NC(=O)C(CCCN)NC(=O)[C@H](Cc2ccccc2)NC(=O)[C@@H](CCCNC(=N)N)NC1=O` (stereo partly drawn), for which the Ke in series [8] came out at 16.8 nM. Besides, in [3], the result was Active.

Consider `CCCC[C@@H]1NC(=O)[C@H](Cc2ccccc2)NC(=O)[C@@H](CCCNC(=N)N)NC(=O)[C@H](Cc2c(C)cc(O)cc2C)NC1=O`, for which the outcome in series [3] was Active.

For `CC(C)C[C@H](NC(=O)[C@H](Cc1ccccc1)NC(=O)CNC(=O)CNC(=O)[C@@H](N)Cc1ccc(O)cc1)C(=O)O` [ENKEPHALIN], in [14], the share remaining at 0.25 h is less than 15%.

The record behind these values is ChEMBL document CHEMBL3862004, “A Cyclic Tetrapeptide ("Cyclodal") and Its Mirror-Image Isomer Are Both High-Affinity μ Opioid Receptor Antagonists” (J Med Chem, 2016).
